Laboratory results published in publication PMC2882023 (The Journal of neuroscience : the official journal of the …, 2010).
Structures can show the parent of a compound that is named as a salt. Where two headings read alike, the source gives them in different places.

How the values were obtained:
[1] = ref Wu et al. 2004; cited from earlier work
[2] = tested on: pERK-positive cells in L6 spinal cord; assay: spinal ERK activation; type: in vivo, Sprague-Dawley rats; details: 300 nmol, i.t., 10 min before 1% acetic acid intravesically; n = 4
How it was run: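 Separate experiment in urethane-anaesthetised bladder-cannulated female rats: ≥1 h post-cannulation, i.t. test compound (300 nmol) or 5% DMSO; 10 min later, 700 μl 1% acetic acid intravesically for 2 min (sham: vehicle, no acid, 12 min). Perfusion-fixed (4% paraformaldehyde/picric acid); 20 μm L6 cryosections. Anti-phospho-p44/42 (Thr202/Tyr204) staining with tyramide amplification and FITC. Four rats/group, three sections each, blind counting; one-way ANOVA/Tukey.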

[3] = tested on: micturition reflex contractions; type: in vivo, Sprague-Dawley rats; details: i.t.; for intercontraction interval (ICI): anaesthetized rats, mean ± SEM; for intercontraction interval (ICI), extent of prolongation over the dose range: across the doses tested
How it was run: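 Urethane-anaesthetised (1.2 g/kg i.p.) adult female rats, 200–280 g, with an intrathecal catheter tip at L1 placed ≥1 d earlier. Ureters and urethral orifice ligated. Bladder saline-infused at 100 μl/min to micturition threshold, then 3–5 μl/min. After ≥10 min stable baseline, vehicle (saline or 5% DMSO/saline), then escalating i.t. doses (10 μl + 10 μl saline flush, ≥8 min apart). ICI from intravesical pressure; n = 5–15; repeated-measures ANOVA/Bonferroni.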

[4] = tested on: other P2X receptors; assay: calcium flux selectivity over other P2X receptors; type: cell-based; details: up to a concentration of 10 μM
How it was run: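 Off-target P2X subtypes were tested in Fluo-3-loaded CHOK1 cells (recombinant human P2X1, human P2X4, rat P2X5 or human P2X7) and 1321N1 astrocytoma cells (cloned human P2X2). Intracellular calcium flux was evoked by αβmeATP or ATP, at a level varied by subtype, with test compound present. pIC50 was derived with n = 3 per receptor.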

[5] = tested on: more than 100 kinases; assay: Ambit kinase screen; type: binding; details: 10 μM
[6] = target: T1, hP2X2/3 (Homo sapiens, UniProt P56373+Q9UBL9); type: cell-based; details: αβmeATP or ATP-evoked calcium flux, 1321N1 cells, n = 15
T1 sequence (Q9UBL9 1-471): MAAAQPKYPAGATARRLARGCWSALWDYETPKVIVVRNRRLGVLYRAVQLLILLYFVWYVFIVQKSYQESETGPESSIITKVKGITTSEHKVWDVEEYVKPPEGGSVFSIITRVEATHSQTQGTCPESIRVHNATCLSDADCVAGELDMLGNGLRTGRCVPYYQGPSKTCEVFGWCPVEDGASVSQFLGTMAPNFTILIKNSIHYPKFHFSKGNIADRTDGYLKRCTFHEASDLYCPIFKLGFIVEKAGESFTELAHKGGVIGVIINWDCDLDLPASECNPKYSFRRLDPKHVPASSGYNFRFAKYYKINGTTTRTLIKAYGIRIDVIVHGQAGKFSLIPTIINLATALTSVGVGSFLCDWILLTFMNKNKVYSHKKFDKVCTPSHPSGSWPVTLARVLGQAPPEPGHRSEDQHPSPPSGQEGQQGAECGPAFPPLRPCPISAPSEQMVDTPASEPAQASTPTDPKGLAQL
T1 sequence (P56373 1-397): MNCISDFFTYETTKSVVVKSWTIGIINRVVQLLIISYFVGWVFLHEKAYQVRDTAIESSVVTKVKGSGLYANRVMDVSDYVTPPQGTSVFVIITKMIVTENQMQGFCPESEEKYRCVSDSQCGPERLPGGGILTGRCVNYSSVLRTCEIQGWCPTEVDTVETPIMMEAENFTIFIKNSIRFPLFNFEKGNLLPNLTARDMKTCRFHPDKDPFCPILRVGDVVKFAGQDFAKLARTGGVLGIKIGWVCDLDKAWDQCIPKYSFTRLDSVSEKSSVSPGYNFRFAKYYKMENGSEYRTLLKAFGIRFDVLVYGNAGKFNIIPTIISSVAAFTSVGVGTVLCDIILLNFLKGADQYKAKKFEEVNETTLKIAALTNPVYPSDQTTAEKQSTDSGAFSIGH
How it was run: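 Cytosolic calcium flux was read in Fluo-3-loaded 1321N1 astrocytoma cells transfected with cloned human P2X2/3 receptors. Flux was evoked by αβmeATP or ATP, at an agonist level set per receptor subtype, with test compound present. Inhibition was expressed as pIC50 ± SEM from 15 determinations.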

[7] = tested on: 75 receptors, channels, enzymes, and transporters; assay: Cerep screen of 75 receptors, channels, enzymes and transporters; type: binding; details: 10 μM, 75 targets
[8] = tested on: P2X2/3; details: ref Gever et al., 2006; Carter et al., 2009; cited from earlier work
[9] = tested on: P2X3; details: ref Gever et al., 2006; Carter et al., 2009; cited from earlier work
[10] = tested on: P2X1; details: ref Gever et al., 2006; Carter et al., 2009; cited from earlier work

Row | SMILES | pIC50 at P2X2/3 [8] | intercontraction interval (ICI) ([3]; 10 nmol) | intercontraction interval (ICI), extent of prolongation over the dose range [3] | pIC50 at P2X3 [9] | intercontraction interval (ICI) ([3]; 1 nmol) | also measured
1 | O=C(O)c1cc(C(=O)O)c(C(=O)N(Cc2cccc(Oc3ccccc3)c2)[C@H]2CCCc3ccccc32)cc1C(=O)O [A-317491] |  |  |  |  |  | CNS permeability [1]: negligible CNS permeability
2 | C#Cc1cc(Oc2cnc(N)nc2N)c(C(C)C)cc1OC [AF-792] |  |  |  |  |  | number of pERK-positive cells in L6 spinal cord segment [2]: 43.0 ± 9.6 cells/ section; intercontraction interval (ICI) ([3]; 100 nmol): 8.00 ± 1.67 min; intercontraction interval (ICI) ([3]; 300 nmol): 9.33 ± 2.50 min; inhibition at other P2X receptors [4]: no inhibition; inhibition of radioligand binding or function [5]: little or no inhibition; pIC50 ± SEM [6]: 7.94 ± 0.08; inhibition of radioligand binding or function [7]: little or no inhibition
3 | Cc1nc(N=Nc2ccc(S(=O)(=O)O)cc2S(=O)(=O)O)c(COP(=O)(O)O)c(C=O)c1O [PPADs, pyridoxal-phosphate-6-azophenyl-2′,4′,-disulphonic acid] | 6 | 3.50 ± 1.15 min | more than 2 min | 6 |  | 
4 | Nc1ncnc2c1ncn2[C@@H]1O[C@H](COP(=O)(O)OP(=O)(O)OP(=O)(O)O)[C@H]2OC3(O[C@H]21)C([N+](=O)[O-])=CC(=[N+]([O-])[O-])C=C3[N+](=O)[O-] (some centres unmarked) [TNP-ATP, 2′,3′-O-(2,4,6-trinitrophenyl) adenosine 5′-triphosphate monolithium trisodium salt] | 8.4 | 4.28 ± 1.21 min |  | 9 | 4.64 ± 1.30 min | pIC50 at P2X1 [10]: 8.22
5 | Nc1ncnc2c1ncn2[C@@H]1O[C@H](COP(=O)(O)CP(=O)(O)OP(=O)(O)O)[C@@H](O)[C@H]1O [αβmeATP, α,β-methylene-ATP] |  |  | up to 10 min |  | 8.45 ± 2.48 min | lowest significant dose for prolonging the ICI [3]: 1 nmol
